Calls of active or inactive are those of the source. No cut-off for these calls is given here.
Key:
KB = experiment: Antiviral activity against type 13 rhinovirus infected in human KB cells assessed as reduction in cytopathic effect after 72 hrs incubation; format: functional, cell-based; conditions: Human rhinovirus A13
Summary of the method: (§1)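 Human nasopharyngeal carcinoma (KB) cells infected with virus and tested at compound concentrations of 1000 to 1 ug/ml. After 72 h incubation at 37 °C, inhibition of viral cytopathic effect was scored by observation and expressed as a virus rating (VR). Values are the average of one to five tests.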

Ehrlich [1] = experiment: Inhibition of purine nucleotide biosynthesis in mouse Ehrlich ascites tumor cells assessed as inhibition of [14C]hypoxanthine into adenine nucleotides at 1 mM after 60 mins incubation; format: functional; conditions: 1 h
Summary of the method: (§2)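 Ehrlich ascites tumor cell suspensions preincubated at 37 °C for 20 min with or without 1 mM compound. [14C]Hypoxanthine (55 µCi/µmol) then added to a final 0.1 mM, followed by 60 min more incubation. Adenine (AMP+ADP+ATP) and guanine (GMP+GDP+GTP) nucleotides separated by TLC on PEI-cellulose; % inhibition of label incorporation.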

Human alphaherpesvirus 1 = experiment: Antiviral activity against type 1 herpes simplex virus type 1 infected in human KB cells assessed as reduction in cytopathic effect after 72 hrs incubation; format: functional, organism-based; summary of the method: as §1
Ehrlich [2] = experiment: Inhibition of purine nucleotide biosynthesis in mouse Ehrlich ascites tumor cells assessed as inhibition of [14C]hypoxanthine into guanine nucleotides at 1 mM after 60 mins incubation; format: functional; conditions: 1 h; summary of the method: as §2
Human respirovirus 1 [3] = experiment: Antiviral activity against type 1 parainfluenza virus infected in mouse assessed as mouse survival at 104 mg/kg, po thrice a day for 8 days after 1 hr viral infection; format: functional, organism-based; parameters: dose 104 mg/kg
Summary of the method: (§3)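 Sendai (type 1 parainfluenza) virus given intranasally to female mice (18-20 g). Oral dosing three times daily for 8 days, beginning 1 h post-inoculation; 10 infected mice per dose, with a carboxymethylcellulose placebo group. Survivors/total counted, with p values for the survivor increase.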

Mus musculus [4] = experiment: Toxicity in mouse assessed as survival at 104 mg/kg, po; format: organism-based; parameters: dose 104 mg/kg, route oral; conditions: in vivo
Summary of the method: (§4)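 Uninfected toxicity-control mice, 5 per dose, received compound by the oral route alongside the infected groups. Survivors/total recorded, and weight gain was observed.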

Human respirovirus 1 [5] = experiment: Antiviral activity against type 1 parainfluenza virus infected in mouse assessed as mouse mean death day at 26 mg/kg, po thrice a day for 8 days after 1 hr viral infection (reference value: 8.9 days); format: functional
Human respirovirus 1 [6] = experiment: Antiviral activity against type 1 parainfluenza virus infected in mouse assessed as mouse mean death day at 52 mg/kg, po thrice a day for 8 days after 1 hr viral infection (reference value: 8.9 days); format: functional
Human respirovirus 1 [7] = experiment: Antiviral activity against type 1 parainfluenza virus infected in mouse assessed as mouse mean death day at 104 mg/kg, po thrice a day for 8 days after 1 hr viral infection (reference value: 8.9 days); format: functional
Human respirovirus 1 [8] = experiment: Antiviral activity against type 1 parainfluenza virus infected in mouse assessed as mouse mean death day at 49.5 mg/kg, po thrice a day for 8 days after 1 hr viral infection (reference value: 8.9 days); format: functional
Mus musculus [9] = experiment: Toxicity in mouse assessed as survival at 99 mg/kg, po; format: organism-based; parameters: dose 99 mg/kg, route oral; conditions: in vivo; summary of the method: as §4
Human respirovirus 1 [10] = experiment: Antiviral activity against type 1 parainfluenza virus infected in mouse assessed as mouse mean death day at 99 mg/kg, po thrice a day for 8 days after 1 hr viral infection (reference value: 8.9 days); format: functional
Human respirovirus 1 [11] = experiment: Antiviral activity against type 1 parainfluenza virus infected in mouse assessed as mouse survival at 38.8 mg/kg, po thrice a day for 8 days after 1 hr viral infection; format: functional, organism-based; parameters: dose 38.8 mg/kg; summary of the method: as §3
Human respirovirus 1 [12] = experiment: Antiviral activity against type 1 parainfluenza virus infected in mouse assessed as mouse mean death day at 38.8 mg/kg, po thrice a day for 8 days after 1 hr viral infection (reference value: 8.9 days); format: functional
Human respirovirus 1 [13] = experiment: Antiviral activity against type 1 parainfluenza virus infected in mouse assessed as mouse survival at 155 mg/kg, po thrice a day for 8 days after 1 hr viral infection; format: functional, organism-based; parameters: dose 155 mg/kg; summary of the method: as §3
Human respirovirus 1 [14] = experiment: Antiviral activity against type 1 parainfluenza virus infected in mouse assessed as mouse mean death day at 77.5 mg/kg, po thrice a day for 8 days after 1 hr viral infection (reference value: 8.9 days); format: functional
Human respirovirus 1 [15] = experiment: Antiviral activity against type 1 parainfluenza virus infected in mouse assessed as mouse survival at 77.5 mg/kg, po thrice a day for 8 days after 1 hr viral infection; format: functional, organism-based; parameters: dose 77.5 mg/kg; summary of the method: as §3
Mus musculus [16] = experiment: Toxicity in mouse assessed as survival at 77.5 mg/kg, po; format: organism-based; parameters: dose 77.5 mg/kg, route oral; conditions: in vivo; summary of the method: as §4
Human respirovirus 1 [17] = experiment: Antiviral activity against type 1 parainfluenza virus infected in mouse assessed as mouse mean death day at 155 mg/kg, po thrice a day for 8 days after 1 hr viral infection (reference value: 8.9 days); format: functional
Mus musculus [18] = experiment: Toxicity in mouse assessed as survival at 155 mg/kg, po; format: organism-based; parameters: dose 155 mg/kg, route oral; conditions: in vivo; summary of the method: as §4

SMILES | Activity (KB) | inhibition at 1000 µM (Ehrlich [1]) [%] | Activity (Human alphaherpesvirus 1) | inhibition at 1000 µM (Ehrlich [2]) [%] | further results
NC(=S)c1csc([C@@H]2O[C@H](CO)[C@@H](O)[C@H]2O)n1 | inactive | 0 | inactive | 12 | –
NC(=O)c1cnc([C@@H]2O[C@H](CO)[C@@H](O)[C@H]2O)s1 | inactive | 1 | inactive | 6.8 | –
C[C@H]1O[C@@H](c2nc(C(N)=O)cs2)[C@H](O)[C@@H]1O | inactive | 0 | inactive | 0 | –
NC(=O)c1csc([C@@H]2O[C@H](CO)[C@@H](O)[C@H]2O)n1 [TIAZOFURIN] | Active | 0 | Active | 69 | Survival (Human respirovirus 1 [3]): Active; Activity (Mus musculus [4]): Non-toxic; Time (Human respirovirus 1 [5]): 10.9 days; Time (Human respirovirus 1 [6]): 11 days; Time (Human respirovirus 1 [7]): 12.3 days
NC(=O)c1csc(-c2ccc(CO)o2)n1 | inactive | 0 | inactive | 0 | –
NC(=O)c1ncn([C@@H]2O[C@H](CO)[C@@H](O)[C@H]2O)n1 [RIBAVIRIN] | – | – | – | – | Time (Human respirovirus 1 [8]): 12 days; Activity (Mus musculus [9]): Non-toxic; Time (Human respirovirus 1 [10]): 10 days
CC(=O)OC[C@H]1O[C@@H](c2nc(C(N)=O)cs2)[C@H](OC(C)=O)[C@@H]1OC(C)=O | inactive | 0 | Active | 42 | Survival (Human respirovirus 1 [11]): Active; Time (Human respirovirus 1 [12]): 11 days; Survival (Human respirovirus 1 [13]): Active; Time (Human respirovirus 1 [14]): 11.9 days; Survival (Human respirovirus 1 [15]): Active; Activity (Mus musculus [16]): Non-toxic; Time (Human respirovirus 1 [17]): 8.6 days; Activity (Mus musculus [18]): Non-toxic

Source: ChEMBL document CHEMBL3244326, “Synthesis and antiviral activity of certain thiazole C-nucleosides” (J Med Chem, 1977)
